Assays:
[1] = biological target: Angiotensin-converting enzyme (Rattus norvegicus) (UniProt P47820); test: The time to 50% recovery of the angiotensin I response was measured after po administration at 0.3 mg/kg; 10-30
Rattus norvegicus [2] = test: Time taken by the compound to change arterial pressure outside the control area at a dose of 100 mg/kg, po; 15->24; format: functional, Artery
Outline: (§1)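 Spontaneously hypertensive rats kept on a sodium-deficient diet, single oral dose, arterial pressure and heart rate monitored. Duration is the time pressure lies outside a control area, defined as the means (±2 standard deviations) of arterial pressure and heart rate readings from 45 control rats. Range given across animals.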

Rattus norvegicus [3] = test: Maximum percent change in mean arterial pressure by the compound over control after po administration at 100 mg/kg dosage; -(-27-45); format: functional, Artery
Outline: (§2)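 Spontaneously hypertensive rats kept on a sodium-deficient diet received the agent orally. Value = maximum % change in mean arterial pressure over control. Duration = time outside a control area, defined as the means ±2 SD of arterial pressure and heart rate readings from 45 control rats.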

[4] = biological target: Angiotensin-converting enzyme (Rattus norvegicus) (UniProt P47820); test: Percentage inactivation of the angiotensin I induced vasopressor response in normotensive conscious rats after po administration at dose 0.3 mg/kg; 45-50
[5] = biological target: T1, Angiotensin-converting enzyme (Oryctolagus cuniculus, UniProt P12822); test: In vitro inhibition of Angiotensin I converting enzyme activity in rabbit lung; format: tissue-based; details: read-out: I50
T1 sequence (P12822 whole entry): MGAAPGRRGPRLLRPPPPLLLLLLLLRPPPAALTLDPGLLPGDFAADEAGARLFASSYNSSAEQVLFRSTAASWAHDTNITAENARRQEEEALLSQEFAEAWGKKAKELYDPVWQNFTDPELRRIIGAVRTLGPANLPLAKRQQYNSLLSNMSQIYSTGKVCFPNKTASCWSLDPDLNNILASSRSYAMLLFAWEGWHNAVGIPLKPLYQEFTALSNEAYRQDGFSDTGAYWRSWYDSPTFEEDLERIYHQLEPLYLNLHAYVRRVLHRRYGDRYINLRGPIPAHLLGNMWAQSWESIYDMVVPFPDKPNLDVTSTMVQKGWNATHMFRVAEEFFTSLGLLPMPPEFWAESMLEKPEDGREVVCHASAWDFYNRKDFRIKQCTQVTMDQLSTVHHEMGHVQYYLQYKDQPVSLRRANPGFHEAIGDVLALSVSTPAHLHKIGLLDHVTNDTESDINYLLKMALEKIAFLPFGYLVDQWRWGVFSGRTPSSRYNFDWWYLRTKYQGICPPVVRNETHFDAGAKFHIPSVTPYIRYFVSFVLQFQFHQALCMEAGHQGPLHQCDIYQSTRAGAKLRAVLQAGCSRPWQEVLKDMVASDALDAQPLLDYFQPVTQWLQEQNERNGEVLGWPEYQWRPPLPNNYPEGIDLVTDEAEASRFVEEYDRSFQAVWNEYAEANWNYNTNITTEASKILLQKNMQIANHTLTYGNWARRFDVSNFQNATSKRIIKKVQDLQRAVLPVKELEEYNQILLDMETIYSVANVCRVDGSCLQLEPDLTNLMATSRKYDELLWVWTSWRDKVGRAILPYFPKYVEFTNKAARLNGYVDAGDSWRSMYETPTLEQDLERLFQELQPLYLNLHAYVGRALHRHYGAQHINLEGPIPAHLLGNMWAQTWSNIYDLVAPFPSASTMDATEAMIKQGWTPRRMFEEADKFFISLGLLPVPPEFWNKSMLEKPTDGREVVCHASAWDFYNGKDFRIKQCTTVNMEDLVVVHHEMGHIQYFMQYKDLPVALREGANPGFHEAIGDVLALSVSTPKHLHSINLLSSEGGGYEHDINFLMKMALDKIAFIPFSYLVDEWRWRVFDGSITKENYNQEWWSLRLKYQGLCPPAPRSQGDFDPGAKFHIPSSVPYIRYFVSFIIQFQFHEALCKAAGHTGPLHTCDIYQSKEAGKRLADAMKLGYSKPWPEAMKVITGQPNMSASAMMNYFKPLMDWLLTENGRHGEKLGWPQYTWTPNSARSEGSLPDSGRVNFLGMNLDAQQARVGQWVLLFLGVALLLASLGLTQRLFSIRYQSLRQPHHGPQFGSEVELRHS

[6] = biological target: T1, Angiotensin-converting enzyme; test: Compound was tested in vitro for inhibition of activity of rabbit lung Angiotensin I converting enzyme at pH 8.5; 0.14-10; details: read-out: I50
[7] = biological target: Angiotensin-converting enzyme (Rattus norvegicus) (UniProt P47820); test: The time to 50% recovery of the angiotensin I response was measured after po administration at 0.6 mg/kg; 40-50
Rattus norvegicus [8] = test: Maximum percent change in mean arterial pressure by the compound over control after po administration at 100 mg/kg dosage; -(17-29); format: functional, Artery
Outline: as §2

Rattus norvegicus [9] = test: Time taken by the compound to change arterial pressure outside the control area at a dose of 100 mg/kg, po; 5.5-15; format: functional, Artery
Outline: as §1

[10] = biological target: T1, Angiotensin-converting enzyme; test: In vitro inhibition of Angiotensin I converting enzyme activity at pH 8.5 in rabbit lung; format: tissue-based; details: read-out: I50
[11] = biological target: Angiotensin-converting enzyme (Rattus norvegicus) (UniProt P47820); test: Percentage inactivation of the angiotensin I induced vasopressor response in normotensive conscious rats after po administration at dose 0.60 mg/kg; 50-55
[12] = biological target: Angiotensin-converting enzyme (Rattus norvegicus) (UniProt P47820); test: Percentage inactivation of the angiotensin I induced vasopressor response in normotensive conscious rats after po administration at dose 0.15 mg/kg
[13] = biological target: Angiotensin-converting enzyme (Rattus norvegicus) (UniProt P47820); test: The time to 50% recovery of the angiotensin I response was measured after po administration at 0.15 mg/kg; 10-20
Rattus norvegicus [14] = test: Maximum percent change in mean arterial pressure by the compound over control after ip administration at 100 mg/kg dosage; 9-14; details: route intraperitoneal
Rattus norvegicus [15] = test: Maximum percent change in mean arterial pressure by the compound over control after po administration at 100 mg/kg dosage; -(15-27); format: functional, Artery
Outline: as §2

Rattus norvegicus [16] = test: Time taken by the compound to change arterial pressure outside the control area at a dose of 100 mg/kg, po; 2-12.5; format: functional, Artery
Outline: as §1

[17] = biological target: Angiotensin-converting enzyme (Rattus norvegicus) (UniProt P47820); test: Percentage inactivation of the angiotensin I induced vasopressor response in normotensive conscious rats after po administration at dose 0.15 mg/kg; 65-69
Rattus norvegicus [18] = test: The time to 50% recovery of the angiotensin I response was measured after po administration at 0.15 mg/kg; 10-50
Rattus norvegicus [19] = test: Time taken by the compound to change arterial pressure outside the control area at a dose of 100 mg/kg, po; format: functional, Artery
Outline: as §1

[20] = biological target: Angiotensin-converting enzyme (Rattus norvegicus) (UniProt P47820); test: The time to 50% recovery of the angiotensin I response was measured after po administration at 0.8 mg/kg; 35-50
Rattus norvegicus [21] = test: Maximum percent change in mean arterial pressure by the compound over control after po administration at 100 mg/kg dosage; -(-32-40); format: functional, Artery
Outline: as §2

[22] = biological target: Angiotensin-converting enzyme (Rattus norvegicus) (UniProt P47820); test: Percentage inactivation of the angiotensin I induced vasopressor response in normotensive conscious rats after po administration at dose 0.80 mg/kg; 50-55
[23] = biological target: Angiotensin-converting enzyme (Rattus norvegicus) (UniProt P47820); test: The time to 50% recovery of the angiotensin I response was measured after po administration at 1.5 mg/kg; 70-90
Rattus norvegicus [24] = test: Time taken by the compound to change arterial pressure outside the control area at a dose of 50 mg/kg, po; 3-19.5; format: functional, Artery
Outline: as §1

Rattus norvegicus [25] = test: Maximum percent change in mean arterial pressure by the compound over control after po administration at 50 mg/kg dosage; -(31-34); format: functional, Artery
Outline: as §2

[26] = biological target: Angiotensin-converting enzyme (Rattus norvegicus) (UniProt P47820); test: Percentage inactivation of the angiotensin I induced vasopressor response in normotensive conscious rats after po administration at dose 1.5 mg/kg; 71-81
Rattus norvegicus [27] = test: Maximum percent change in mean arterial pressure by the compound over control after po administration at 100 mg/kg dosage; format: functional, Artery
Outline: as §2

[28] = biological target: Angiotensin-converting enzyme (Rattus norvegicus) (UniProt P47820); test: Percentage inactivation of the angiotensin I induced vasopressor response in normotensive conscious rats after po administration at dose 0.15 mg/kg; 55-76
[29] = biological target: Angiotensin-converting enzyme (Rattus norvegicus) (UniProt P47820); test: The time to 50% recovery of the angiotensin I response was measured after po administration at 0.15 mg/kg; 10-40

Chain of Angiotensin-converting enzyme (Rattus norvegicus) (P47820 whole entry, looked up): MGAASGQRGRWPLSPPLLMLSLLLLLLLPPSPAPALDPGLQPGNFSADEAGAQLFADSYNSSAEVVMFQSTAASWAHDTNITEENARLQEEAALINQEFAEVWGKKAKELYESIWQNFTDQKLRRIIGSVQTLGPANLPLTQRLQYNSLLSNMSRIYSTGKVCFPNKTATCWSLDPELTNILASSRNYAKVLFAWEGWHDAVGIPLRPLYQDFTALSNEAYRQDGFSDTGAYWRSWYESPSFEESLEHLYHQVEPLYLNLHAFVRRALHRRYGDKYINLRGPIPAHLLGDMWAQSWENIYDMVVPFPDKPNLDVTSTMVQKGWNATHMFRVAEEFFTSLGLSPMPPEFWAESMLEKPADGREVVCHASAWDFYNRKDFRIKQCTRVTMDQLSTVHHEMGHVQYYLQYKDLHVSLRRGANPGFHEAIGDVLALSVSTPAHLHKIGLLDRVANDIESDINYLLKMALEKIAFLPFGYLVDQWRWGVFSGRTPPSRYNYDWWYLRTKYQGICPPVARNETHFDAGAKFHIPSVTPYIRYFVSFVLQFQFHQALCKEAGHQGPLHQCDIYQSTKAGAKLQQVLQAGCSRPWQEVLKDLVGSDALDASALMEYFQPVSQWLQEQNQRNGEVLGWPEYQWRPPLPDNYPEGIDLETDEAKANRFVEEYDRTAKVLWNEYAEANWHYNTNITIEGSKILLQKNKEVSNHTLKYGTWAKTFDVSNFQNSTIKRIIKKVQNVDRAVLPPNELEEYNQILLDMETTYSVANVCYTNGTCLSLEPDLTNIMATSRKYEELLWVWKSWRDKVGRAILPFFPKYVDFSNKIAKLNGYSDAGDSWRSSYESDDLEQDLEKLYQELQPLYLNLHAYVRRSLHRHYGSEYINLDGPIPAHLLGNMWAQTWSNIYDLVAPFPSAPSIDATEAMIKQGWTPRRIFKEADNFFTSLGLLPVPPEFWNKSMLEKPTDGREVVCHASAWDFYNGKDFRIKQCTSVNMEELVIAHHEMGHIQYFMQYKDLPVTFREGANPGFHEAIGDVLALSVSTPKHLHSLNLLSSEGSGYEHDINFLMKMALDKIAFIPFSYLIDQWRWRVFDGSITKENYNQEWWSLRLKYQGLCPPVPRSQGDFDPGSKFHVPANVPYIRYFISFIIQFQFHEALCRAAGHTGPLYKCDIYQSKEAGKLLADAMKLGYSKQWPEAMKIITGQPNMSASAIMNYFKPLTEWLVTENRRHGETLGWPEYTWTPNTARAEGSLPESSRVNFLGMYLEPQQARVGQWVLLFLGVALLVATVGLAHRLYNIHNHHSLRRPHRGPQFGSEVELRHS

## C[C@@H]1CSC(=O)[C@@H]2Cc3ccccc3CN2C1=O
[1]
  Duration: 10 min
Rattus norvegicus [2]
  Duration: 900 min
Rattus norvegicus [3]
  MAP: -27%
[4]
  inhibition: 45%
[5]
  IC50: 12 nM

## CC1SC(=O)C2CSCN2C1=O (configuration not stated)
[6]
  IC50: 140 nM
[5]
  IC50: 380 nM

## O=C1CN(C2CCCC2)C(=O)c2cccc(Cl)c2S1
[7]
  Duration: 40 min
Rattus norvegicus [8]
  MAP: -17%
Rattus norvegicus [9]
  Duration: 5.5 h
[10]
  IC50: 280 nM
[11]
  inhibition: 50%
[5]
  IC50: 210 nM

## O=C1CN(C2CCCC2)C(=O)c2ccccc2S1
[12]
  inhibition: 5%
[13]
  Duration: 10 min
[10]
  IC50: 4800 nM
Rattus norvegicus [14]
  MAP: 9%
[5]
  IC50: 4500 nM

## CC1CSC(=O)CN(C2CCCC2)C1=O (configuration not stated)
Rattus norvegicus [15]
  MAP: -15%
[10]
  IC50: 18 nM
Rattus norvegicus [16]
  Duration: 2 h
[5]
  IC50: 13 nM
[17]
  inhibition: 65%
Rattus norvegicus [18]
  Duration: 10 min

## COc1cccc2c1SC(=O)CN(C1CCCC1)C2=O
Rattus norvegicus [19]
  Duration: >24 h
[20]
  Duration: 35 min
Rattus norvegicus [21]
  MAP: -32%
[10]
  IC50: 380 nM
[22]
  inhibition: 50%
[5]
  IC50: 400 nM

## Cc1ccc(N2CC(=O)SC(C)C2=O)cc1 (configuration not stated)
[23]
  Duration: 70 min
Rattus norvegicus [24]
  Duration: 3 h
Rattus norvegicus [25]
  MAP: -31%
[26]
  inhibition: 71%
[10]
  IC50: 26 nM
[5]
  IC50: 85 nM

## Cc1ccc(N2CC(=O)SCC(C)C2=O)cc1 (configuration not stated)
Rattus norvegicus [27]
  MAP: -37%
[28]
  inhibition: 55%
Rattus norvegicus [19]
  Duration: > 24 h
[10]
  IC50: 5 nM
[5]
  IC50: 21 nM
[29]
  Duration: 10 min

Source: ChEMBL document CHEMBL1123181 (J Med Chem, 1986)
